{"source": "ChEMBL document CHEMBL3861958", "about": "“Synthesis and anticholinesterase activity of coumarin-3-carboxamides bearing tryptamine moiety” (Eur J Med Chem, 2016)", "key": {"[1]": {"biological_target": "Cholinesterase (Equus caballus, UniProt P81908)", "sequence (P81908 whole entry)": "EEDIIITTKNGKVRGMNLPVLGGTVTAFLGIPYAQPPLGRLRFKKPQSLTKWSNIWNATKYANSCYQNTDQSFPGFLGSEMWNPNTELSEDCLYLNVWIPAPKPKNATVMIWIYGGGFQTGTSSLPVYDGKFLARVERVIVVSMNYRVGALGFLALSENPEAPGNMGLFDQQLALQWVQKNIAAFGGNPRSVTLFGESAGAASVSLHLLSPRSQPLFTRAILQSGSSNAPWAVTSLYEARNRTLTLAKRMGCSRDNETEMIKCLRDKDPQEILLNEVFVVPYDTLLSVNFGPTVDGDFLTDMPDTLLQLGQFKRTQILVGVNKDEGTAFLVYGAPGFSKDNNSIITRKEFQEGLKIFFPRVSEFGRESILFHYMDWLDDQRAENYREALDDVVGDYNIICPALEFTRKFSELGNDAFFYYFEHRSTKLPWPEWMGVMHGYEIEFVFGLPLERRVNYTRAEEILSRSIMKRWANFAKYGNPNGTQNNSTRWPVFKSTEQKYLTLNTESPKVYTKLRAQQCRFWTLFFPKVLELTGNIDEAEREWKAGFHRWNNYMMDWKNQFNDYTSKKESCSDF", "experiment": "Inhibition of equine serum BuChE using butyrylthiocholine iodide as substrate measured for 2 mins by Ellman's method", "summary_of_the_method": "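Ellman assay with equine serum BuChE (enzyme solution 2 U/mL added) in 0.1 M phosphate buffer pH 8.0 with DTNB. Compounds in 1:9 DMSO/ethanol, tested at four concentrations spanning 20–80% inhibition. Reaction started with butyrylthiocholine iodide (0.15 M stock). A412 followed for 2 min at 30 s intervals. IC50 read graphically from log concentration vs % inhibition. Quadruplicates.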"}, "[2]": {"biological_target": "T1, Acetylcholinesterase (Electrophorus electricus, UniProt O42275)", "T1 sequence (O42275 whole entry)": "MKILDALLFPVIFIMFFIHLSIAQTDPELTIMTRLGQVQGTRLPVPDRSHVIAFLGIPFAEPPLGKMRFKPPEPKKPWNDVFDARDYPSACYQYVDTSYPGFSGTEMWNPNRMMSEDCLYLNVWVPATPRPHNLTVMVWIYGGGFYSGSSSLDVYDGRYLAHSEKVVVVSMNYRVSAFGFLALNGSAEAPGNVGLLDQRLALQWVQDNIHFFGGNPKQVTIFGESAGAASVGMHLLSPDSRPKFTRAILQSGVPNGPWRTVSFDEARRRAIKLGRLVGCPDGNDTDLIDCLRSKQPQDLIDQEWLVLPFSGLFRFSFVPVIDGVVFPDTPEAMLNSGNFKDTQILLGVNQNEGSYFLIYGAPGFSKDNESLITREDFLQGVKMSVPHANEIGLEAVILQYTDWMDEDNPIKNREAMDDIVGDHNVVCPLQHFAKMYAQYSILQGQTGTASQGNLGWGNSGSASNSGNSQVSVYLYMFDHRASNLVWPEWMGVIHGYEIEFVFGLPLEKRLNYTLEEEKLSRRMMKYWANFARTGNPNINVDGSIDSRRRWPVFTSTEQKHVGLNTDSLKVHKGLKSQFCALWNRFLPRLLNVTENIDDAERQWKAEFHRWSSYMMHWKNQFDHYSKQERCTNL", "experiment": "Inhibition of electric eel AChE using acetylthiocholine iodide as substrate measured for 2 mins by Ellman's method"}, "[3]": {"biological_target": "T1, Acetylcholinesterase", "experiment": "Mixed-type inhibition of electric eel AChE using acetylthiocholine iodide as substrate measured for 2 mins by Lineweaver-Burk plot analysis", "summary_of_the_method": "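Kinetics used electric eel AChE (type V-S, enzyme solution 2 U/mL added) under the Ellman conditions: 0.1 M phosphate pH 8.0, DTNB, A412. Initial velocities measured across varied acetylthiocholine concentrations at inhibitor 0, 0.069, 0.206 and 0.618 μM. 1/v plotted against 1/[S] (Lineweaver-Burk) to assign inhibition type. Ki taken from a secondary plot.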"}}, "data": [{"compound": "COc1cccc2cc(C(=O)NCCc3c[nH]c4ccccc34)c(=O)oc12", "values": [{"measurement": "IC50", "setting": "[1]", "result": 20.1, "unit": "µM"}, {"measurement": "IC50", "setting": "[2]", "result": 2.8, "unit": "µM"}]}, {"compound": "O=C(NCCc1c[nH]c2ccccc12)c1cc2ccccc2oc1=O", "values": [{"measurement": "IC50", "setting": "[1]", "result": 50.5, "unit": "µM"}, {"measurement": "IC50", "setting": "[2]", "result": 5.9, "unit": "µM"}]}, {"compound": "O=C(NCCc1c[nH]c2ccccc12)c1cc2ccc(OCc3ccc(F)cc3)cc2oc1=O", "values": [{"measurement": "IC50", "setting": "[1]", "result": 29.7, "unit": "µM"}, {"measurement": "Ki", "setting": "[3]", "result": 0.49, "unit": "µM"}, {"measurement": "IC50", "setting": "[2]", "result": 0.16, "unit": "µM"}]}, {"compound": "O=C(NCCc1c[nH]c2ccccc12)c1cc2ccc(OCc3ccc(Cl)c(Cl)c3)cc2oc1=O", "values": [{"measurement": "IC50", "setting": "[1]", "result": "> 100", "unit": "µM"}, {"measurement": "IC50", "setting": "[2]", "result": 31.5, "unit": "µM"}]}, {"compound": "O=C(NCCc1c[nH]c2ccccc12)c1cc2ccc(OCc3ccc(Cl)cc3)cc2oc1=O", "values": [{"measurement": "IC50", "setting": "[1]", "result": "> 100", "unit": "µM"}, {"measurement": "IC50", "setting": "[2]", "result": 12.4, "unit": "µM"}]}, {"compound": "O=C(NCCc1c[nH]c2ccccc12)c1cc2ccc(OCc3ccccc3Cl)cc2oc1=O", "values": [{"measurement": "IC50", "setting": "[1]", "result": "> 100", "unit": "µM"}, {"measurement": "IC50", "setting": "[2]", "result": 22.5, "unit": "µM"}]}, {"compound": "CCCOc1ccc2cc(C(=O)NCCc3c[nH]c4ccccc34)c(=O)oc2c1", "values": [{"measurement": "IC50", "setting": "[1]", "result": "> 100", "unit": "µM"}, {"measurement": "IC50", "setting": "[2]", "result": 18.7, "unit": "µM"}]}, {"compound": "COc1ccc2cc(C(=O)NCCc3c[nH]c4ccccc34)c(=O)oc2c1", "values": [{"measurement": "IC50", "setting": "[1]", "result": 34.6, "unit": "µM"}, {"measurement": "IC50", "setting": "[2]", "result": 3.5, "unit": "µM"}]}, {"compound": "O=C(NCCc1c[nH]c2ccccc12)c1cc2ccc(OCc3cccc(Cl)c3Cl)cc2oc1=O", "values": [{"measurement": "IC50", "setting": "[1]", "result": "> 100", "unit": "µM"}, {"measurement": "IC50", "setting": "[2]", "result": "> 100", "unit": "µM"}]}, {"compound": "O=C(NCCc1c[nH]c2ccccc12)c1cc2ccc(OCc3ccccc3)cc2oc1=O", "values": [{"measurement": "IC50", "setting": "[1]", "result": 16.2, "unit": "µM"}, {"measurement": "IC50", "setting": "[2]", "result": 1.5, "unit": "µM"}]}, {"compound": "O=C(NCCc1c[nH]c2ccccc12)c1cc2ccc(OCc3cccc(F)c3)cc2oc1=O", "values": [{"measurement": "IC50", "setting": "[1]", "result": 27.8, "unit": "µM"}, {"measurement": "IC50", "setting": "[2]", "result": 2.5, "unit": "µM"}]}, {"compound": "CCOc1ccc2cc(C(=O)NCCc3c[nH]c4ccccc34)c(=O)oc2c1", "values": [{"measurement": "IC50", "setting": "[1]", "result": "> 100", "unit": "µM"}, {"measurement": "IC50", "setting": "[2]", "result": 43.8, "unit": "µM"}]}, {"compound": "O=C(NCCc1c[nH]c2ccccc12)c1cc2cc(Br)ccc2oc1=O", "values": [{"measurement": "IC50", "setting": "[1]", "result": "> 100", "unit": "µM"}, {"measurement": "IC50", "setting": "[2]", "result": "> 100", "unit": "µM"}]}, {"compound": "O=C(NCCc1c[nH]c2ccccc12)c1cc2ccc(O)cc2oc1=O", "values": [{"measurement": "IC50", "setting": "[1]", "result": "> 100", "unit": "µM"}, {"measurement": "IC50", "setting": "[2]", "result": "> 100", "unit": "µM"}]}, {"compound": "O=C(NCCc1c[nH]c2ccccc12)c1cc2ccc(OCc3ccccc3F)cc2oc1=O", "values": [{"measurement": "IC50", "setting": "[1]", "result": 27.5, "unit": "µM"}, {"measurement": "IC50", "setting": "[2]", "result": 2.5, "unit": "µM"}]}]}
